Results reported in ChEMBL document CHEMBL1121991, “4-Aroyl-1,3-dihydro-2H-imidazol-2-ones, a new class of cardiotonic agents” (1982).

Tested on: Canis familiaris
Test: The heart rate was determined after 1.0 mg/kg administration with 20 mg/kg pentobarbital in the dog heart-lung preparation.
Format: functional, Canis lupus familiaris
How it was run: (§1)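 Isolated dog heart-lung preparation from mongrel dogs of either sex (11–19 kg), anesthetized with sodium pentobarbital 35 mg/kg iv. A strain gauge arch on the right ventricle recorded contractile force, EKG lead II gave heart rate, a left atrial cannula and transducer gave LAP, and an extracorporeal flow meter gave aortic flow. Failure was induced by adding pentobarbital to the blood reservoir, then compound was added to the reservoir; readings at 10 min. Five preparations; means ± SE; ANOVA.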

| Compound | Heart rate [beats min-1] |
| --- | --- |
| CCCC(C)C1(CC)C(=O)NC(=O)NC1=O (stereo not drawn) [PENTOBARBITAL] | 133 |

Tested on: Canis familiaris
Test: The cardiac contractile force was determined after 1.0 mg/kg administration with 20 mg/kg pentobarbital in the dog heart-lung preparation.
Format: functional, Canis lupus familiaris
How it was run: as §1

| Compound | Cardiac contractile force [g] |
| --- | --- |
| CCCC(C)C1(CC)C(=O)NC(=O)NC1=O (stereo not drawn) [PENTOBARBITAL] | 32.2 |

Tested on: Canis familiaris
Test: The cardiac output was determined after 1.0 mg/kg administration with 20 mg/kg pentobarbital in the dog heart-lung preparation.
Format: functional, Canis lupus familiaris
How it was run: as §1

| Compound | Cardiac output [mL/min] |
| --- | --- |
| CCCC(C)C1(CC)C(=O)NC(=O)NC1=O (stereo not drawn) [PENTOBARBITAL] | 613 |

Tested on: Canis familiaris
Test: The change in cardiac contractile force was determined after 0.1 ug/kg iv administration in dog.
Format: functional, Canis lupus familiaris, Heart
How it was run: (§2)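 Anesthetized dogs: a Walton-Brodie strain gauge arch sutured to the left ventricle recorded contractile force, and blood pressure was recorded, after at least 30 min stabilization. Isoproterenol 0.1 μg/kg iv was given to controls or to dogs pretreated with propranolol 0.5 mg/kg iv. The value is the % change from pre-dose control; N = 6 per group; means ± SE; Student's t test.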

| Compound | Change [%] |
| --- | --- |
| CC(C)NCC(O)c1ccc(O)c(O)c1 (stereo not drawn) [ISOPROTERENOL] | 133 |

Tested on: Canis familiaris
Test: The left atrial pressure was determined after 1.0 mg/kg administration with 20 mg/kg pentobarbital in the dog heart-lung preparation.
Format: functional, Canis lupus familiaris, Cardiac atrium
How it was run: as §1

| Compound | Left atrial pressure [mmHg] |
| --- | --- |
| CCCC(C)C1(CC)C(=O)NC(=O)NC1=O (stereo not drawn) [PENTOBARBITAL] | 12.1 |

Tested on: Canis familiaris
Test: The change in mean arterial blood pressure was determined after 0.1 ug/kg iv administration in dog.
Format: functional, Canis lupus familiaris
How it was run: as §2

| Compound | Change [%] |
| --- | --- |
| CC(C)NCC(O)c1ccc(O)c(O)c1 (stereo not drawn) [ISOPROTERENOL] | -27 |

Tested on: Canis familiaris
Test: The stroke volume was determined after 1.0 mg/kg administration with 20 mg/kg pentobarbital in the dog heart-lung preparation.
Format: functional, Canis lupus familiaris
How it was run: as §1

| Compound | Stroke volume [mL] |
| --- | --- |
| CCCC(C)C1(CC)C(=O)NC(=O)NC1=O (stereo not drawn) [PENTOBARBITAL] | 4.6 |

Tested on: Canis familiaris
Test: The stroke work was determined after 1.0 mg/kg administration with 20 mg/kg pentobarbital in the dog heart-lung preparation.
Format: functional, Canis lupus familiaris
How it was run: as §1

| Compound | Stroke work [g] |
| --- | --- |
| CCCC(C)C1(CC)C(=O)NC(=O)NC1=O (stereo not drawn) [PENTOBARBITAL] | 3 |

Tested on: Canis familiaris
Test: Pharmacological activity for Blood pressure, -20% in anesthetized dog was determined after intravenous administration
Format: functional, Canis lupus familiaris
How it was run: (§3)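 Anesthetized dogs; contractile force recorded by a left-ventricular Walton-Brodie strain gauge arch, heart rate from lead II EKG, plus blood pressure. Stabilized at least 30 min, then at least three iv doses given, one compound per animal, with return to basal between doses. Doses for +30% force, +15% rate and −20% BP were extrapolated from dose-response curves; geometric mean where repeated.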

| Compound | Equieffective dose [mg/kg] |
| --- | --- |
| CCc1[nH]c(O)nc1C(=O)c1ccc(OC)c(OC)c1 | 2.35 |
| O=C(c1ccccc1)c1c[nH]c(O)n1 | 4.4 |
| Cc1[nH]c(O)nc1C(=O)c1ccccc1Cl | 2.1 |
| CCCc1[nH]c(O)nc1C(=O)c1ccc(SC)cc1 | 2.3 |
| CCc1[nH]c(O)nc1C(=O)c1ccc(OC)cc1 | 0.62 |
| Cc1nc(O)[nH]c1C(=O)c1ccc(N2CCN(C)CC2)cc1 | >10 |
| CC(=O)n1c(C)c(C(=O)c2ccc(F)cc2)n(C(C)=O)c1=O | 2.5 |
| COc1ccc(C(=O)c2nc(O)n(C)c2C)cc1 | >10 |
| CC(=O)n1c(C)c(C(=O)c2ccc(N(C)C)cc2)n(C(C)=O)c1=O | >3 |
| O=C(c1c[nH]c(O)n1)c1ccco1 | 4.2 |
| Cc1nc(O)[nH]c1C(=O)c1ccc(N(C)C)cc1 | >3 |
| COc1ccc(C(=O)c2c[nH]c(O)n2)cc1 | 3.1 |
| Cc1[nH]c(O)nc1C(=O)c1ccco1 | 0.72 |
| Cc1[nH]c(O)nc1C(=O)c1ccc(F)cc1 | 1.03 |
| CCc1[nH]c(O)nc1C(=O)c1ccc(SC)cc1 | 0.28 |
| Cc1c(C(=O)c2ccc(N(C)C)cc2)n(C(=O)C(C)C)c(=O)n1C(=O)C(C)C | >10 |

| Compound | Equieffective dose [mg/kg] |
| --- | --- |
| Cc1[nH]c(O)nc1C(=O)c1ccc(N2CCCCC2)cc1 | >10 |
| O=C(c1c[nH]c(O)n1)c1cccs1 | 3.7 |
| Cc1[nH]c(O)nc1C(=O)c1ccc(N2CCCC2)cc1 | 4.5 |
| CCc1[nH]c(O)nc1C(=O)c1cccs1 | 1.6 |
| Cc1[nH]c(O)nc1C(=O)c1ccccc1 | 2.55 |
| CSc1ccc(C(=O)c2[nH]c(=O)[nH]c2C)cc1 [ENOXIMONE] | 0.55 |
| Cc1[nH]c(O)nc1C(=O)c1cccs1 | 2.5 |
| COc1ccc(C(=O)c2[nH]c(O)nc2C)cc1OC | 2 |
| COc1ccc(C(=O)c2c(C)n(C)c(=O)n2C)cc1 | 2.6 |
| Cc1[nH]c(O)nc1C(=O)c1ccccc1O | 4.5 |
| Cc1[nH]c(O)nc1C(=O)c1ccc(O)cc1 | 2.6 |
| Cc1[nH]c(O)nc1C(=O)c1ccc(Cl)cc1 | 0.29 |
| Cc1[nH]c(O)nc1C(=O)c1ccc(Cl)c(Cl)c1 | 2.1 |
| CC(=O)n1c(C)c(C(=O)c2ccccc2)n(C(C)=O)c1=O | 6.5 |
| Cc1[nH]c(O)nc1C(=O)c1ccc(N2CCOCC2)cc1 | 6.4 |

Tested on: Canis familiaris
Test: Pharmacological activity for heart rate +15% in anesthetized dog was determined after intravenous administration
Format: functional, Canis lupus familiaris
How it was run: as §3

| Compound | Equieffective dose [mg/kg] |
| --- | --- |
| CCc1[nH]c(O)nc1C(=O)c1ccc(OC)c(OC)c1 | >3 |
| O=C(c1ccccc1)c1c[nH]c(O)n1 | 4 |
| Cc1[nH]c(O)nc1C(=O)c1ccccc1Cl | 2.2 |
| CCCc1[nH]c(O)nc1C(=O)c1ccc(SC)cc1 | 3 |
| CCc1[nH]c(O)nc1C(=O)c1ccc(OC)cc1 | 0.23 |
| Cc1nc(O)[nH]c1C(=O)c1ccc(N2CCN(C)CC2)cc1 | 9.1 |
| CC(=O)n1c(C)c(C(=O)c2ccc(F)cc2)n(C(C)=O)c1=O | >8 |
| COc1ccc(C(=O)c2nc(O)n(C)c2C)cc1 | >10 |
| CC(=O)n1c(C)c(C(=O)c2ccc(N(C)C)cc2)n(C(C)=O)c1=O | >3 |
| O=C(c1c[nH]c(O)n1)c1ccco1 | 4.3 |
| Cc1nc(O)[nH]c1C(=O)c1ccc(N(C)C)cc1 | 2.2 |
| CSc1ccc(C(=O)c2c[nH]c(O)n2)cc1 | 1.05 |
| COc1ccc(C(=O)c2c[nH]c(O)n2)cc1 | 1.85 |
| Cc1[nH]c(O)nc1C(=O)c1ccco1 | 3.3 |
| Cc1[nH]c(O)nc1C(=O)c1ccc(F)cc1 | >3 |
| CCc1[nH]c(O)nc1C(=O)c1ccc(SC)cc1 | 0.54 |

| Compound | Equieffective dose [mg/kg] |
| --- | --- |
| Cc1c(C(=O)c2ccc(N(C)C)cc2)n(C(=O)C(C)C)c(=O)n1C(=O)C(C)C | >10 |
| Cc1[nH]c(O)nc1C(=O)c1ccc(N2CCCCC2)cc1 | >10 |
| O=C(c1c[nH]c(O)n1)c1cccs1 | >10 |
| Cc1[nH]c(O)nc1C(=O)c1ccc(N2CCCC2)cc1 | 8.5 |
| CCc1[nH]c(O)nc1C(=O)c1cccs1 | 1.45 |
| Cc1[nH]c(O)nc1C(=O)c1ccccc1 | 1.55 |
| CSc1ccc(C(=O)c2[nH]c(=O)[nH]c2C)cc1 [ENOXIMONE] | 1.5 |
| Cc1[nH]c(O)nc1C(=O)c1cccs1 | 5.4 |
| COc1ccc(C(=O)c2[nH]c(O)nc2C)cc1OC | 1.05 |
| COc1ccc(C(=O)c2c(C)n(C)c(=O)n2C)cc1 | >10 |
| Cc1[nH]c(O)nc1C(=O)c1ccccc1O | >10 |
| Cc1[nH]c(O)nc1C(=O)c1ccc(O)cc1 | 1.3 |
| Cc1[nH]c(O)nc1C(=O)c1ccc(Cl)cc1 | 4 |
| Cc1[nH]c(O)nc1C(=O)c1ccc(Cl)c(Cl)c1 | 4 |
| CC(=O)n1c(C)c(C(=O)c2ccccc2)n(C(C)=O)c1=O | >10 |
| Cc1[nH]c(O)nc1C(=O)c1ccc(N2CCOCC2)cc1 | >10 |

Tested on: Canis familiaris
Test: Pharmacological activity for Contractile force, +30% in anesthetized dog was determined after intravenous administration
Format: functional, Canis lupus familiaris
How it was run: as §3

| Compound | Equieffective dose [mg/kg] |
| --- | --- |
| CCc1[nH]c(O)nc1C(=O)c1ccc(OC)c(OC)c1 | 0.18 |
| O=C(c1ccccc1)c1c[nH]c(O)n1 | 3.91 |
| Cc1[nH]c(O)nc1C(=O)c1ccccc1Cl | 0.48 |
| CCCc1[nH]c(O)nc1C(=O)c1ccc(SC)cc1 | 1.13 |
| CCc1[nH]c(O)nc1C(=O)c1ccc(OC)cc1 | 0.15 |
| Cc1nc(O)[nH]c1C(=O)c1ccc(N2CCN(C)CC2)cc1 | >10 |
| CC(=O)n1c(C)c(C(=O)c2ccc(F)cc2)n(C(C)=O)c1=O | 1 |
| COc1ccc(C(=O)c2nc(O)n(C)c2C)cc1 | >10 |
| CC(=O)n1c(C)c(C(=O)c2ccc(N(C)C)cc2)n(C(C)=O)c1=O | 0.36 |
| O=C(c1c[nH]c(O)n1)c1ccco1 | 1.84 |
| Cc1nc(O)[nH]c1C(=O)c1ccc(N(C)C)cc1 | 0.36 |
| CSc1ccc(C(=O)c2c[nH]c(O)n2)cc1 | 0.5 |
| COc1ccc(C(=O)c2c[nH]c(O)n2)cc1 | 0.78 |
| Cc1[nH]c(O)nc1C(=O)c1ccco1 | 1.05 |
| Cc1[nH]c(O)nc1C(=O)c1ccc(F)cc1 | 0.38 |
| CCc1[nH]c(O)nc1C(=O)c1ccc(SC)cc1 | 0.07 |

| Compound | Equieffective dose [mg/kg] |
| --- | --- |
| Cc1c(C(=O)c2ccc(N(C)C)cc2)n(C(=O)C(C)C)c(=O)n1C(=O)C(C)C | 2.45 |
| Cc1[nH]c(O)nc1C(=O)c1ccc(N2CCCCC2)cc1 | >10 |
| O=C(c1c[nH]c(O)n1)c1cccs1 | 0.72 |
| Cc1[nH]c(O)nc1C(=O)c1ccc(N2CCCC2)cc1 | >10 |
| CCc1[nH]c(O)nc1C(=O)c1cccs1 | 0.41 |
| Cc1[nH]c(O)nc1C(=O)c1ccccc1 | 0.23 |
| CSc1ccc(C(=O)c2[nH]c(=O)[nH]c2C)cc1 [ENOXIMONE] | 0.12 |
| Cc1[nH]c(O)nc1C(=O)c1cccs1 | 0.28 |
| COc1ccc(C(=O)c2[nH]c(O)nc2C)cc1OC | 0.4 |
| COc1ccc(C(=O)c2c(C)n(C)c(=O)n2C)cc1 | 4.7 |
| Cc1[nH]c(O)nc1C(=O)c1ccccc1O | 3.28 |
| Cc1[nH]c(O)nc1C(=O)c1ccc(O)cc1 | 0.25 |
| Cc1[nH]c(O)nc1C(=O)c1ccc(Cl)cc1 | 0.18 |
| Cc1[nH]c(O)nc1C(=O)c1ccc(Cl)c(Cl)c1 | 0.7 |
| CC(=O)n1c(C)c(C(=O)c2ccccc2)n(C(C)=O)c1=O | 3 |
| Cc1[nH]c(O)nc1C(=O)c1ccc(N2CCOCC2)cc1 | 1.2 |
